Laboratory results from ChEMBL document CHEMBL4725336, “Anti-cancer potential of (1,2-dihydronaphtho[2,1-b]furan-2-yl)methanone derivatives” (Bioorg Med Chem Lett, 2020).
Activity calls are given as the source filed them. The rule behind the calls is not given here.

What was measured:
[1] = Cytotoxicity against human WI-38 cells assessed as inhibition of cell proliferation by MTT assay; format: cell-based; settings: read-out: LD50 (the source's name)
Method in brief: (§1)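 MTT proliferation assay; cells exposed to compounds across 0-50 μM; LD50 derived from dose-dependent survival. Triple-negative MDA-MB-468, MDA-MB-231 and 4T1, ER+/PR+ MCF-7, and non-cancerous lung fibroblast WI-38 tested.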

MDA-MB-468 [2] = experiment: Induction of ROS generation in human MDA-MB-468 cells assessed as increase in fluorescence intensity at 10 to 30 uM after 12 hrs in presence of ROS scavenger NAC by DCFDA staining based microscopy analysis; format: functional, cell-based; settings: dose microM 10-30, time 12.0 hrs
Method in brief: (§2)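 Cells were pre-treated with 10 mM N-acetyl cysteine (ROS scavenger), then given 10, 20 or 30 μM for 12 h. They were stained with 100 μM DCFDA for 30 min and read by fluorescence microscopy and spectrophotometric intensity. Three experiments, mean ±SD.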

MDA-MB-468 [3] = experiment: Induction of apoptosis in human MDA-MB-468 cells at 30 uM measured after 24 hrs by annexinV-FITC/propidium iodide staining based flow cytometry analysis relative to control; format: functional
Method in brief: (§3)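 Cells were treated with 0, 10, 20 and 30 μM for 24 h, then stained with Annexin V-FITC/PI. Apoptotic cells were quantified by flow cytometry from dot plots against untreated cells.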

MCF7 [4] = experiment: Induction of ROS generation in human MCF7 cells assessed as increase in fluorescence intensity after 12 hrs by DCFDA staining based microscopy analysis; format: functional, cell-based; settings: dose microM 10-30, time 12.0 hrs
Method in brief: (§4)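 Cells were exposed to 0, 10, 20 or 30 μM for 12 h, then stained with DCFDA (100 μM) for 30 min. Green fluorescence was imaged by microscopy and intensity was also read spectrophotometrically. Data are the mean of three experiments ±SD.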

MDA-MB-231 = experiment: Antiproliferative activity against human MDA-MB-231 cells assessed as inhibition of cell proliferation by MTT assay; format: functional; settings: read-out: LD50 (the source's name); method in brief: as §1
MCF7 [5] = experiment: Antiproliferative activity against human MCF7 cells assessed as inhibition of cell proliferation by MTT assay; format: functional; settings: read-out: LD50 (the source's name); method in brief: as §1
MCF7 [6] = experiment: Induction of mitochondrial ROS production in human MCF7 cells at 10 to 30 uM by MitoSox red dye based spectrofluorimetric analysis; format: functional, cell-based; settings: dose microM 10-30
Method in brief: (§5)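 Cells were treated at 10, 20 and 30 μM and stained with MitoSOX Red. Red fluorescence from oxidized product was imaged and its intensity measured spectroscopically. Mean of three experiments ±SD.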

MDA-MB-468 [7] = experiment: Induction of DNA damage in human MDA-MB-468 cells assessed as tail length at 20 uM measured after 24 hrs by comet assay; format: functional
Method in brief: (§6)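 Cells given 0, 10, 20 and 30 μM; DNA strand breaks were assessed by single-cell gel electrophoresis (comet assay). Fragmented DNA migrates toward the anode, and tail length was measured against untreated cells.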

WI-38 [8] = experiment: Induction of apoptosis in human WI-38 cells assessed as increase in cleaved caspase-3 expression at 10 to 30 uM by Western blot analysis; format: cell-based; settings: wi-38, 30 µM, dose 10-30 µM
MCF7 [9] = experiment: Induction of apoptosis in human MCF7 cells measured after 24 hrs by annexinV-FITC/propidium iodide staining based flow cytometry analysis; format: functional, cell-based; settings: dose microM 10-30, time 24.0 hrs; method in brief: as §3
[10] = Selectivity index, ratio of LD50 for human WI-38 cells to LD50 for human MCF7 cells assessed as inhibition of cell proliferation by MTT assay; format: toxicity; settings: WI-38 cells and MCF7 cells, read-out: Selectivity Index
Method in brief: (§7)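 MTT proliferation assay on cells treated with 0–50 μM. LD50 was derived for each cell line, and the selectivity index was calculated as WI-38 LD50 divided by cancer-cell LD50.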

MDA-MB-468 [11] = experiment: Induction of mitochondrial membrane potential loss in human MDA-MB-468 cells by JC-1 staining based analysis; format: functional, cell-based; settings: dose microM 10-30
Method in brief: (§8)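 Cells were given 10, 20 and 30 μM and stained with JC-1. Mitochondrial membrane potential change was read as the shift from red to green fluorescence, i.e. the red/green ratio, across concentration and time.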

[12] = Selectivity index, ratio of LD50 for human WI-38 cells to LD50 for human MDA-MB-231 cells assessed as inhibition of cell proliferation by MTT assay; format: toxicity; settings: WI-38 cells and MDA-MB-231 cells, read-out: Selectivity Index
MDA-MB-468 [13] = experiment: Induction of apoptosis in human MDA-MB-468 cells assessed as increase in cleaved caspase-3 expression at 10 to 30 uM in presence of pan-caspase inhibitor z-VAD-FMK by Western blot analysis; format: functional, cell-based; settings: dose microM 10-30
Method in brief: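 MDA-MB-468 cells were exposed to the caspase inhibitor Z-VAD-FMK, then treated with 10, 20 or 30 μM. Cleaved caspase-3 was detected by Western blot and quantified.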

MDA-MB-468 [14] = experiment: Induction of apoptosis in human MDA-MB-468 cells assessed as decrease in pBad expression at 10 to 30 uM by Western blot analysis; format: functional, cell-based; settings: dose microM 10-30
Method in brief: (§9)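 MDA-MB-468 cells were treated with 10, 20 and 30 μM. Bcl2, Bax, cleaved caspase-3, p53 and pBad were probed by Western blot, and band expression was quantified.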

4T1 = experiment: Antiproliferative activity against mouse 4T1 cells assessed as inhibition of cell proliferation by MTT assay; format: functional; settings: read-out: LD50 (the source's name); method in brief: as §1
MDA-MB-468 [15] = experiment: Induction of mitochondrial ROS production in human MDA-MB-468 cells at 10 to 30 uM by MitoSox red dye based spectrofluorimetric analysis; format: functional, cell-based; settings: dose microM 10-30; method in brief: as §5
MDA-MB-468 [16] = experiment: Induction of apoptosis in human MDA-MB-468 cells assessed as activation of caspase-3 cleavage at 10 to 30 uM by Western blot analysis; format: functional, cell-based; settings: dose microM 10-30; method in brief: as §9
MDA-MB-468 [17] = experiment: Induction of apoptosis in human MDA-MB-468 cells assessed as increase in p53 expression at 10 to 30 uM by Western blot analysis; format: functional, cell-based; settings: dose microM 10-30; method in brief: as §9
MCF7 [18] = experiment: Induction of ROS generation in human MCF7 cells assessed as increase in fluorescence intensity at 10 to 30 uM after 12 hrs in presence of ROS scavenger NAC by DCFDA staining based microscopy analysis; format: functional, cell-based; settings: dose microM 10-30, time 12.0 hrs; method in brief: as §2
[19] = Selectivity index, ratio of LD50 for human WI-38 cells to LD50 for mouse 4T1 cells assessed as inhibition of cell proliferation by MTT assay
Method in brief: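 Selectivity index computed as MTT-derived LD50 in non-cancerous WI-38 lung fibroblasts divided by LD50 in the cancer line (cells exposed to 0-50 μM).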

MDA-MB-468 [20] = experiment: Induction of ROS generation in human MDA-MB-468 cells assessed as increase in fluorescence intensity after 12 hrs by DCFDA staining based microscopy analysis; format: functional, cell-based; settings: dose microM 10-30, time 12.0 hrs; method in brief: as §4
MCF7 [21] = experiment: Induction of apoptosis in human MCF7 cells at 30 uM measured after 24 hrs by annexinV-FITC/propidium iodide staining based flow cytometry analysis relative to control; format: functional; method in brief: as §3
WI-38 [22] = experiment: Induction of ROS generation in human WI-38 cells assessed as increase in fluorescence intensity at 10 to 30 uM after 12 hrs by DCFDA staining based microscopy analysis; format: cell-based; settings: wi-38, 12 h, dose 10-30 µM; method in brief: as §4
[23] = Selectivity index, ratio of LD50 for human WI-38 cells to LD50 for human MDA-MB-468 cells assessed as inhibition of cell proliferation by MTT assay; format: toxicity; settings: WI-38 cells and MDA-MB-468 cells, read-out: Selectivity Index; method in brief: as §7
MDA-MB-468 [24] = experiment: Induction of apoptosis in human MDA-MB-468 cells assessed as increase in BAX/Bcl2 expression ratio at 10 to 30 uM by Western blot analysis; format: functional, cell-based; settings: dose microM 10-30; method in brief: as §9
MDA-MB-468 [25] = experiment: Induction of mitochondrial membrane potential loss in human MDA-MB-468 cells at 10 to 30 uM by JC-1 staining based analysis; format: functional, cell-based; settings: dose microM 10-30, TDE = time-dependent effect; method in brief: as §8
MDA-MB-468 [26] = experiment: Induction of apoptosis in human MDA-MB-468 cells measured after 24 hrs by annexinV-FITC/propidium iodide staining based flow cytometry analysis; format: functional, cell-based; settings: dose microM 10-30, time 24.0 hrs; method in brief: as §3
MCF7 [27] = experiment: Induction of mitochondrial membrane potential loss in human MCF7 cells by JC-1 staining based analysis; format: functional, cell-based; settings: dose microM 10-30; method in brief: as §8
MDA-MB-468 [28] = experiment: Induction of apoptosis in human MDA-MB-468 cells assessed as decrease in Bcl2 expression at 10 to 30 uM by Western blot analysis; format: functional, cell-based; settings: dose microM 10-30; method in brief: as §9
MCF7 [29] = experiment: Induction of mitochondrial membrane potential loss in human MCF7 cells at 10 to 30 uM by JC-1 staining based analysis; format: functional, cell-based; settings: dose microM 10-30, TDE = time-dependent effect; method in brief: as §8
WI-38 [30] = experiment: Induction of apoptosis in human WI-38 cells at 10 to 30 uM measured after 24 hrs by annexinV-FITC/propidium iodide staining based flow cytometry analysis; format: cell-based; settings: wi-38, 24 h, dose 10-30 µM; method in brief: as §3
MDA-MB-468 [31] = experiment: Induction of DNA damage in human MDA-MB-468 cells assessed as tail length at 30 uM measured after 24 hrs by comet assay; format: functional; method in brief: as §6
MDA-MB-468 [32] = experiment: Antiproliferative activity against human MDA-MB-468 cells assessed as inhibition of cell proliferation by MTT assay; format: functional; settings: read-out: LD50 (the source's name); method in brief: as §1
WI-38 [33] = experiment: Induction of mitochondrial membrane potential loss in human WI-38 cells at 10 to 30 uM by JC-1 staining based analysis; format: cell-based; settings: wi-38, 30 µM, dose 10-30 µM; method in brief: as §8

## Cc1ccc(C(=O)[C@@H]2Cc3c(ccc4ccccc34)O2)cc1
[1]
  CC50: 58 µM
MDA-MB-468 [2]
  Activity: inactive
MDA-MB-468 [3]
  Activity: 69%
MCF7 [4]
  Activity: Dose-dependent effect
MDA-MB-231
  CC50: 19 µM
MCF7 [5]
  CC50: 17 µM
MCF7 [6]
  Activity: Active
MDA-MB-468 [7]
  Activity: 32 µm
WI-38 [8]
  Activity: Non-Toxic
MCF7 [9]
  Activity: Dose-dependent effect
[10]
  selectivity ratio: 3.41
MDA-MB-468 [11]
  Activity: Dose-dependent effect
[12]
  selectivity ratio: 3.05
MDA-MB-468 [13]
  Activity: inactive
MDA-MB-468 [14]
  Activity: Active
4T1
  CC50: 21 µM
MDA-MB-468 [15]
  Activity: Active
MDA-MB-468 [16]
  Activity: Active
MDA-MB-468 [17]
  Activity: Active
MCF7 [18]
  Activity: inactive
[19]
  Selectivity Index: 2.76
MDA-MB-468 [20]
  Activity: Dose-dependent effect
MCF7 [21]
  Activity: 61%
WI-38 [22]
  Activity: Non-Toxic
[23]
  selectivity ratio: 3.87
MDA-MB-468 [24]
  Activity: Active
MDA-MB-468 [25]
  Activity: Tde
MDA-MB-468 [26]
  Activity: Dose-dependent effect
MCF7 [27]
  Activity: Dose-dependent effect
MDA-MB-468 [28]
  Activity: Active
MCF7 [29]
  Activity: Tde
WI-38 [30]
  Activity: Non-Toxic
MDA-MB-468 [31]
  Activity: 63 µm
MDA-MB-468 [32]
  CC50: 15 µM
WI-38 [33]
  Activity: Non-Toxic
